Runt-SMMHC FRET: Runt domain-CBFb-SMMHC interaction inhibition; Q01196+Q13951; Cerulean-Runt/Venus-CBFb-SMMHC FRET ratio 530/480, 1 h; inhibition, % at 20 µM; 220,000 compounds, 0.74% hits; AID 1434;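 active means mean inhibition across duplicate retests at 20 µM reaching about 50%, limit read from the data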;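 further: inhibitors lower the FRET ratio by blocking Runt binding to CBFb-SMMHC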
Rce1 inhib: yeast Ras-converting enzyme inhibition. 290,000 compounds, 0.27% hits. yeast membranes, quenched prenylated peptide cleavage fluorescence. calls only. Q03530;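 active means fall in fluorescence gain of 50% or more versus controls, with final raw signal at or below 3038400; inconclusive means same 50% fall but final raw signal above 3038400; inactive means fall in fluorescence gain under 50%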
Target sequence (Q03530 whole entry, looked up): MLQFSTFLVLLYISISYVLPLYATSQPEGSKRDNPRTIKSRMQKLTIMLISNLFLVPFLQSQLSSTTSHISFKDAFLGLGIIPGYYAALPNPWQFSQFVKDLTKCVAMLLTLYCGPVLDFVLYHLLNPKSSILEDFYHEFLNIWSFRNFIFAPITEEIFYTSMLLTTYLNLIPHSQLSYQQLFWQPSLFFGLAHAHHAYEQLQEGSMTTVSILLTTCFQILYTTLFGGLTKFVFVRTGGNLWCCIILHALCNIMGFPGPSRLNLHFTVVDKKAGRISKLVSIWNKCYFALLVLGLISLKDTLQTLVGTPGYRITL
Runt-CBFb FRET: Runt domain-CBFb interaction inhibition | Q01196+Q13951 | 220,000 compounds, 0.46% hits | inhibition, % at 20 µM | Cerulean-Runt/Venus-CBFb FRET ratio 530/480, 1 h | AID 1496;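 active means inhibition over about 50% at 20 µM in the single-dose screen, limit read from the data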
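Measured by: fluorescence energy transfer, 422 nm excitation, 530/480 nm emission; Assay system: Cerulean-Runt domain; Medium: Tris pH 7.5 buffer with BSA; Measure: loss of energy transfer signal; Controls: 5 µM unlabeled CBFb as full-inhibition high control; Incubation: protein complex preformed 1 h, compound exposure 1 h, room temperature, dark.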
RanGTP-Impb inh: disruptors of Ran-importin-beta complex formation – biochemical, FRET, CFP-Ran, YFP-importin-beta, homogeneous, primary screen | cell-free CFP-Ran/YFP-importin-beta FRET ratio | inhibition, % (concentration not given with the values) | 300,000 compounds, 1.1% hits | AID 2216;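 active means more than half of the replicate wells show a fall in the fluorescence ratio signal beyond about 16%, limit read from the data, passing the limit was not always enough; inconclusive means exactly half of the replicate wells pass the set limit; inactive means fewer than half of replicates pass the limit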
Platelet DG rel: platelet dense granule release activity | human platelet-rich plasma, SFLLRN dense granule ATP release, luminescence | AID 1663 | inhibition, %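 (compounds screened at 7.5 µM in platelet-rich plasma)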 | 300,000 compounds, 0.22% hits;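 active means mean replicate score, as percent of positive control, at or above 50; inconclusive means mean below 50 but at least one replicate at or above 50; inactive means mean and every replicate below 50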
Hits are given with their value; – = inactive; ? = inconclusive; · = no result shown; + = active, no number. Hits are enriched below; roughly 1.8% of the tested compounds scored in any of these assays.

SMILES	Runt-SMMHC FRET	Rce1 inhib	Runt-CBFb FRET	RanGTP-Impb inh	Platelet DG rel
Cc1ccn(CCNC(=O)C2CCC(=O)N(CCc3ccc(Cl)cc3)C2)n1 (stereo not given)	·	–	·	–	–
CN1CCc2c(sc(NC(=O)C3CCN(S(=O)(=O)c4cccs4)CC3)c2C(N)=O)C1	·	–	·	131.5	–
COC(=O)C1=CN(C)C=C(C(=O)OC)C1c1ccc(O)c(OC)c1	–	–	–	–	–
CN(C)CCCN1C(=O)c2cccc3cccc(c23)C1=O	·	+	·	–	–
CCOC(=O)c1c(NC(=O)c2ccc(S(=O)(=O)N3CCOCC3)cc2)sc2c1CCN(C(C)C)C2	·	–	·	–	–
Cc1ccc(S(=O)(=O)N2CCOCC2)cc1NC(=O)COC(=O)c1cc(=O)[nH]c2ccccc12	–	–	–	26	–
CC(c1ccon1)N(C)C(=O)CCc1nnc(C2(c3ccc(Cl)cc3)CCC2)o1 (stereo not given)	–	–	–	?	–
COc1ccc(C(NC(=O)N2CC(C)OC(C)C2)C(Cl)(Cl)Cl)cc1F (stereo not given)	–	–	–	–	–
O=C(COc1ccccc1)NS(=O)(=O)c1ccccc1	·	·	·	–	–
COC(=O)c1c(C#N)c(N)nc2c1CCC2	62	–	96	66	–
O=C(NCCO)c1ccc2[nH]c3c(c2c1)CCCC3	–	–	–	18.3	–
CSc1ccc(CN2CCN(S(=O)(=O)Cc3ccccc3)CC2)cc1	·	–	·	–	–
CC(=O)Nc1cccc(N2C(=O)CC(Cc3ccccc3)C2=O)c1 (stereo not given)	–	–	–	–	57
CC(C)S(=O)(=O)N1CCN(c2ccnc3cc(Cl)ccc23)CC1	–	–	–	?	–
Cc1nc(N/N=C/c2ccc(Br)cc2)cc(N2CCOCC2)n1	·	–	·	–	–
COc1ccc(C(=O)Oc2c(OC)cc(C(=S)N3CCOCC3)cc2OC)cc1OC	·	–	·	?	–
COc1ccccc1NC(=O)NC1(C(=O)N2CCOCC2)CCCCC1	·	–	·	–	–
CCC(C)(C)n1nnnc1C(c1ccc2ncccc2c1)N1CCN(c2nc3ccccc3s2)CC1 (stereo not given)	–	–	–	–	–
CCOC(=O)CN1C(=O)S/C(=C\c2ccc(-c3ccc(C(=O)O)c(Cl)c3)o2)C1=O	·	–	·	23	–
S=c1[nH]cc(-c2ccccc2)n1-c1ccccc1Cl	–	–	–	–	–
Cc1cc(C(=O)CN2C(=O)c3ccccc3C2=O)c(C)n1Cc1cccs1	–	–	–	–	–
CC1=CC2=NC(=O)/C(=C\c3cn(C)c4ccccc34)C(=N)N2O1	87	–	–	50	–
CC(=O)Nc1ccc(NC2=CC(=O)CC(C)(C)C2)cc1	–	–	–	50	–
CCCCC(=O)OCC(=O)Nc1cccc(S(=O)(=O)NC2=NCCCCC2)c1	–	–	–	–	–
COC(C/C=C/[C@H](O)[C@H](C)OCc1ccccc1)OC	·	+	·	?	–
SMILES	Runt-SMMHC FRET	Rce1 inhib	Runt-CBFb FRET	RanGTP-Impb inh	Platelet DG rel
Cc1sc2nc3n(c(=O)c2c1C)CCCS3	–	–	–	?	–
COC(C/C=C/C(=O)[C@H](C)OCc1ccccc1)OC	·	+	·	–	–
CC(C)N1CCc2c(sc(NC(=O)C3CCCCC3)c2C(N)=O)C1	·	–	·	133.7	–
CCCCn1c(=NC(=O)c2cccnc2)c(C(=O)OCC)cc2c(=O)n3ccccc3nc21	62	–	93	82	–
Cc1ccc(S(=O)(=O)c2cc3c(=O)n4ccccc4nc3n(CCCN3CCOCC3)c2=N)cc1C	·	–	·	135	–
CN1CCc2nc(NC(=O)COc3ccc(C#N)cc3)sc2C1	59	–	–	23	–
CN(C)c1ccc(/C=C/c2ccc3ccccc3n2)cc1	–	–	–	–	97
Cc1ccc2[nH]c3c(c2c1)SC(C)(C)CC3=O	–	·	–	21.0	–
Cc1ccc(N(C(=O)c2csnn2)C(C(=O)NCc2ccccc2)c2cccnc2)cc1 (stereo not given)	·	–	·	–	–
CCOC(=O)C(NCc1ccco1)(NC(=O)c1ccccc1)C(F)(F)F (stereo not given)	–	–	–	–	–
COc1ccccc1CNC(=O)CN1C(=O)c2cccc(N)c2C1=O	·	–	·	27.5	–
CN=c1scc(-c2cccs2)n1/N=C/c1ccc(O)c(O)c1O	–	–	–	?	60
O=c1[nH]c2ccc(NC(=S)Nc3ccccc3Cl)cc2[nH]1	–	–	–	–	54
N#CC1=C(N)SC(N)=C(C#N)C1c1ccnc2ccccc12	–	–	–	23	–
COc1ccccc1-n1c(-c2ccccc2)c[nH]c1=S	54	+	–	?	–
Cc1ccc(N2NC(=O)/C(=C/c3ccc(-c4ccc(Cl)c(C(=O)O)c4)o3)C2=O)cc1	–	–	–	–	–
CN(C)CC(C)(C)CNC(=S)NCc1ccc2c(c1)OCO2	–	+	–	–	–
CCN(CC)c1ccc(Nc2cc3n(c(=O)n2)CCc2cc(OC)c(OC)cc2-3)cc1	·	–	·	–	–
CCOc1ccc(NC(=O)C2CCCN(S(C)(=O)=O)C2)cc1 (stereo not given)	·	–	·	–	–
Cc1cccc(C(=O)N[C@H](C(=O)Nc2nccs2)C(C)C)c1	–	–	–	–	–
CCOc1ccc2nc(NCCNC(=O)c3cc(OC)c(OC)c(OC)c3)c(C#N)cc2c1	·	–	·	112.5	–
O=C(Nc1ccccc1N1CCOCC1)C1CCN(S(=O)(=O)c2ccc(F)cc2)CC1	–	+	–	–	–
CC1CC(=O)Nc2ccc([N+](=O)[O-])cc2N1C (stereo not given)	–	–	–	–	–
CCN1CCc2c(sc(NC(=S)NC(=O)c3ccco3)c2C(N)=O)C1	58	–	–	163	–
CC(C)Sc1nc2sc(-c3ccccc3)cc2c(=O)n1N	–	·	–	·	·
SMILES	Runt-SMMHC FRET	Rce1 inhib	Runt-CBFb FRET	RanGTP-Impb inh	Platelet DG rel
CCC1CCCCN1C(=O)Cn1nc([N+](=O)[O-])c(Cl)c1C (stereo not given)	–	·	–	–	–
CSc1nc2sc(-c3ccccc3)cc2c(=O)n1N	–	–	–	–	115
C/C(=N\NC(=O)c1ccccc1)c1ccc(NC(=O)c2cccs2)cc1	–	–	–	–	–
COc1ccc(C2=CC3=C(Br)C(=O)C(C)(OC(=O)C4CCCC4)C(=O)C3=CO2)cc1 (stereo not given)	–	–	64	–	–
CCN1CCc2c(sc(NC(=O)COc3ccccc3)c2C(=O)OC)C1	·	–	·	87	–
COc1cc2c(cc1OC)-c1cc(Nc3ccc(N(C)C)cc3)nc(=O)n1CC2	–	–	–	–	76
COc1ccccc1CNC(=O)C(=O)NCCC1CCCCN1S(=O)(=O)c1ccc(C)cc1 (stereo not given)	·	–	·	–	–
Cc1ccc(NS(=O)(=O)c2ccc(NC(=O)N3CCCCC3)cc2)cc1	·	+	·	–	–
COc1ccccc1Nc1ncnc2nc[nH]c12	–	–	–	–	–
Cc1oc(-c2cc(F)ccc2F)nc1CN1CCN(C)C(=O)[C@@H]1C	–	–	–	–	–
CCNC(=S)Nc1nc2c(cc1C(=O)OCC)CCCC2	–	–	–	–	–
Cc1ccc(S(=O)(=O)NCC(=O)OCC(=O)N(C)C2CCS(=O)(=O)C2)cc1 (stereo not given)	·	–	·	–	–

Screening results (PubChem BioAssay)
